{"data": "Published values gathered from unrelated publications", "medium": "plasma", "note": "Protocols differ between the studies behind these lines."}
{"Structure (SMILES)": "O=C(Nc1cc(F)c(F)c(F)c1)c1ccc(F)c(S(=O)(=O)NCc2cccc(B(O)O)c2)c1", "host": "male Sprague-Dawley rat", "route": "intravenous", "dose": "2 mg/kg", "AUC(0-t) [ng·h/mL]": 242}
{"Structure (SMILES)": "COc1ccc(C(C)=O)c(O)c1", "host": "male Sprague-Dawley rat", "route": "oral", "dose": "100 mg/kg", "AUC(0-t) [ng·h/mL]": 33600}
{"Structure (SMILES)": "COc1ccc2c(Cc3ccccc3F)c3[n+](cc2c1OC)CCc1cc2c(cc1-3)OCO2.[Br-]", "host": "rat", "route": "intravenous", "dose": "5 mg/kg", "AUC(0-t) [ng·h/mL]": 113}
{"Structure (SMILES)": "COc1nc(-c2cc(C)c(N[C@@H](C)c3cc(F)cc(F)c3)nn2)ccc1-n1cnc(C)c1", "host": "male Sprague-Dawley rat", "route": "intravenous", "dose": "1 mg/kg", "setting": "single dose", "AUC(0-t) [ng·h/mL]": 6350}
{"Structure (SMILES)": "CCc1cc(C(=O)NC)c2nccc(N3CCc4c(cc(Cn5ccnc5)cc4-c4cn(C)nc4C(F)(F)F)C3=O)c2c1", "host": "male Sprague-Dawley rat", "route": "oral", "dose": "50 mg/kg", "setting": "single dose", "AUC(0-t) [ng·h/mL]": 11100}
{"Structure (SMILES)": "N#Cc1ccc(Nc2nc(N)cc(Oc3c(F)cc(-c4ccc(C#N)cc4)cc3F)n2)cc1", "host": "Sprague-Dawley rat", "route": "intravenous", "dose": "1 mg/kg", "AUC(0-t) [ng·h/mL]": 302}
{"Structure (SMILES)": "Cc1nc(-c2cnc(NC(C)C)n(C)c2=O)ccc1Oc1ccnc(-c2cnn(C)c2)c1", "host": "male Sprague-Dawley rat", "route": "intravenous", "dose": "1 mg/kg", "AUC(0-t) [ng·h/mL]": 21500}
{"Structure (SMILES)": "CCc1cc(OC)c2nccc(N3CCc4c(cc(Cn5ccnc5)cc4-c4cn(C)nc4C(F)(F)F)C3=O)c2c1", "host": "male Sprague-Dawley rat", "route": "intravenous", "dose": "3 mg/kg", "AUC(0-t) [ng·h/mL]": 952}
{"Structure (SMILES)": "C=CC(=O)N1CC2CC(n3nc(-c4ccc(C(=O)Nc5ccccn5)cc4)c4c(N)ncnc43)CC2C1 (centres unmarked)", "host": "male Wistar rat", "route": "oral", "dose": "100 mg/kg", "AUC(0-t) [ng·h/mL]": 13200}
{"Structure (SMILES)": "CCOC(=O)[C@@]12C[C@@H]1[C@@H](n1ccc3c(NC)nc(C#Cc4ccc(Cl)s4)nc31)[C@H](O)[C@@H]2O", "host": "male Sprague-Dawley rat", "route": "oral", "dose": "3 mg/kg", "AUC(0-t) [ng·h/mL]": 170}
{"Structure (SMILES)": "C#Cc1cccc(Nc2ncnc3cc(OCCOC)c(OCCOC)cc23)c1", "host": "male Sprague-Dawley rat", "route": "oral", "dose": "12 mg/kg", "setting": "single dose", "AUC(0-t) [ng·h/mL]": 9250}
{"Structure (SMILES)": "Cc1c(-c2ccccc2)cccc1N1C(=O)c2cc(CN[C@H](C(=O)O)C(C)O)c(OCc3cccc(C#N)c3)cc2C1=O (some centres unmarked)", "host": "Sprague-Dawley rat", "route": "oral", "dose": "50 mg/kg", "AUC(0-t) [ng·h/mL]": 75}
{"Structure (SMILES)": "COc1ccc2c(Cc3ccccc3F)c3n(c(=O)c2c1OC)CCc1cc2c(cc1-3)OCO2", "host": "rat", "route": "intravenous", "dose": "5 mg/kg", "AUC(0-t) [ng·h/mL]": 22700}
{"Structure (SMILES)": "C[C@H](Nc1ncnc2[nH]cnc12)c1cc2cccc(Cl)c2c(=O)n1-c1ccccc1", "host": "male Wistar rat", "route": "oral", "dose": "25 mg/kg", "setting": "single dose", "AUC(0-t) [ng·h/mL]": 9340}
